Drawing on ChEMBL document CHEMBL5046221, “Identification of Pyrimidine-Based Lead Compounds for Understudied Kinases Implicated in Driving Neurodegeneration” (J Med Chem, 2022), this text covers % control and IC50 for four compounds.

As usually defined, the IC50 is the midpoint of a concentration-inhibition curve.

Experiment [1] has as its target T1, Serine/threonine-protein kinase 17B (Homo sapiens) (UniProt O94768).
T1 sequence (whole entry): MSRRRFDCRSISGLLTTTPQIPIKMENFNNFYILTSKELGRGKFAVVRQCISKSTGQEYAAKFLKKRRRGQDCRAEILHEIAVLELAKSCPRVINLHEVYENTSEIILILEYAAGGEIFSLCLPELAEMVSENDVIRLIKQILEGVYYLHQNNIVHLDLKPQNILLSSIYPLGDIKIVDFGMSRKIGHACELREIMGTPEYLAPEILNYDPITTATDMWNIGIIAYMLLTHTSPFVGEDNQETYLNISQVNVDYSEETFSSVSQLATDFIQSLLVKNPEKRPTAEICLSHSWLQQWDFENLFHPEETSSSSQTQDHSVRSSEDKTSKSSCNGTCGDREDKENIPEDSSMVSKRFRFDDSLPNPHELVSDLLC
The experiment in a line: Inhibition of full length recombinant human DRAK2 using KKRPQRRYSNVF as substrate at 1 uM incubated for 120 mins in presence of [gamma-33P-ATP] by radiometric scintillation assay relative to control. In short, it runs like this: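 Eurofins radiometric kinase assay with ATP at Km for each kinase. Compound was tested at a single 1 μM concentration in duplicate, and the result is reported as percent of control.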

For a further experiment, the target named is Activin receptor type-1 (Homo sapiens, UniProt Q04771). Kind of experiment: Inhibition of human ALK2 (147 to end residues) using casein as substrate incubated for 40 mins in presence of [gamma-33ATP] by scintillation counting based radiometry assay. In short, it runs like this: (§1)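 Eurofins radiometric enzymatic assay with ATP at Km for each kinase. IC50 was derived from a 9-point dose–response curve run in duplicate.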
Chain of Activin receptor type-1 (Q04771 whole entry): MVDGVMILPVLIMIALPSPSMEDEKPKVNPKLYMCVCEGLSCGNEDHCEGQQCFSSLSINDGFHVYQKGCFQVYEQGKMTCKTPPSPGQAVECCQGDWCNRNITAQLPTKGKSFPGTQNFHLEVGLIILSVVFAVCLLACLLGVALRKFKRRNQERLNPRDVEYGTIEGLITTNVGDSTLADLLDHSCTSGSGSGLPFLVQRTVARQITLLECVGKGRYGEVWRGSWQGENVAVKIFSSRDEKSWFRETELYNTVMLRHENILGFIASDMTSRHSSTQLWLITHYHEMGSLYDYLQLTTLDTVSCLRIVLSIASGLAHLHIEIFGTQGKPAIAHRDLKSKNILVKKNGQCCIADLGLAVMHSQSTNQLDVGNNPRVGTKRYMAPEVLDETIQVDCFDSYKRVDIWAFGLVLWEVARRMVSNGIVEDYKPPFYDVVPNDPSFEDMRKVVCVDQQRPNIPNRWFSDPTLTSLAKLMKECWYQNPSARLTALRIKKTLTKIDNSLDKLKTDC

For experiment [2], the target named is BMP-2-inducible protein kinase (Homo sapiens, UniProt Q9NSY1). Kind of experiment: Residual activity of human BMP2K at 1 uM using peptide as substrate incubated for 120 mins in presence of [gamma-33P-ATP] by radiometric scintillation assay relative to control.
Chain of BMP-2-inducible protein kinase (Q9NSY1 whole entry, looked up): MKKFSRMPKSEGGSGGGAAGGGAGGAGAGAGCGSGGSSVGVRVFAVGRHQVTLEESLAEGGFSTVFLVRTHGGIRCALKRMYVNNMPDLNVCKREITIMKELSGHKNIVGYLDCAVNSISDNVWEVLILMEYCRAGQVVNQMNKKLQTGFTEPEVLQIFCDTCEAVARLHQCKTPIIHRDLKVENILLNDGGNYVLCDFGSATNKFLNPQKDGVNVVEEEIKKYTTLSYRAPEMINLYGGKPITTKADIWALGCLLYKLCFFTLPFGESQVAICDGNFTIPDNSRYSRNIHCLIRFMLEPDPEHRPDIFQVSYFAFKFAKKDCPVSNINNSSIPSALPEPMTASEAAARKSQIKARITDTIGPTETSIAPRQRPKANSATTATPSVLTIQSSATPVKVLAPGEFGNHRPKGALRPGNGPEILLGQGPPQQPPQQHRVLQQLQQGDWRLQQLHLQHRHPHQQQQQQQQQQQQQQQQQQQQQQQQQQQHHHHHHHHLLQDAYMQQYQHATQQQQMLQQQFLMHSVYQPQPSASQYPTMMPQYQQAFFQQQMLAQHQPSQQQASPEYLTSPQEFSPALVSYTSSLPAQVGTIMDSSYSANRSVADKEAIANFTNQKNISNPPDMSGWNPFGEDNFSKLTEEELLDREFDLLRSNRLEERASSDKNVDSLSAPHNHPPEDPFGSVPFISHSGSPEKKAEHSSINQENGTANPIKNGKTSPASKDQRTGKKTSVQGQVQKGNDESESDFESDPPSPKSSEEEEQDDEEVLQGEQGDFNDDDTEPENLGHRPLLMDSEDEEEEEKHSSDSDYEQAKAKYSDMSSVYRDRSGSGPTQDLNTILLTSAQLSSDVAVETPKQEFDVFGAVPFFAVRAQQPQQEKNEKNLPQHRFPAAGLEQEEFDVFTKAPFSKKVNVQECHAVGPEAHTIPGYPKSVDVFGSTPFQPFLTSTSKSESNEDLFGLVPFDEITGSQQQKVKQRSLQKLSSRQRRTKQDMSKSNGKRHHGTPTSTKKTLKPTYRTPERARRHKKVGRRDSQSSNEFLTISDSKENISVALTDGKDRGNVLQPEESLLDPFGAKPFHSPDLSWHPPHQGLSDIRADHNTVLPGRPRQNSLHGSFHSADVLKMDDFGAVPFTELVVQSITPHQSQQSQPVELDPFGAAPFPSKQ
Experiment [3] concerns the target Casein kinase II subunit alpha (Homo sapiens, UniProt P68400). The experiment in a line: Inhibition of full length recombinant human CSNK2A1 using RRRDDDSDDD as substrate incubated for 40 mins in presence of [gamma-33P-ATP] by radiometric scintillation assay. Summed up:
as §1

Experiment [4] has as its target T2, Inhibitor of nuclear factor kappa-B kinase subunit epsilon (Homo sapiens, UniProt Q14164).
T2 sequence (Q14164 whole entry): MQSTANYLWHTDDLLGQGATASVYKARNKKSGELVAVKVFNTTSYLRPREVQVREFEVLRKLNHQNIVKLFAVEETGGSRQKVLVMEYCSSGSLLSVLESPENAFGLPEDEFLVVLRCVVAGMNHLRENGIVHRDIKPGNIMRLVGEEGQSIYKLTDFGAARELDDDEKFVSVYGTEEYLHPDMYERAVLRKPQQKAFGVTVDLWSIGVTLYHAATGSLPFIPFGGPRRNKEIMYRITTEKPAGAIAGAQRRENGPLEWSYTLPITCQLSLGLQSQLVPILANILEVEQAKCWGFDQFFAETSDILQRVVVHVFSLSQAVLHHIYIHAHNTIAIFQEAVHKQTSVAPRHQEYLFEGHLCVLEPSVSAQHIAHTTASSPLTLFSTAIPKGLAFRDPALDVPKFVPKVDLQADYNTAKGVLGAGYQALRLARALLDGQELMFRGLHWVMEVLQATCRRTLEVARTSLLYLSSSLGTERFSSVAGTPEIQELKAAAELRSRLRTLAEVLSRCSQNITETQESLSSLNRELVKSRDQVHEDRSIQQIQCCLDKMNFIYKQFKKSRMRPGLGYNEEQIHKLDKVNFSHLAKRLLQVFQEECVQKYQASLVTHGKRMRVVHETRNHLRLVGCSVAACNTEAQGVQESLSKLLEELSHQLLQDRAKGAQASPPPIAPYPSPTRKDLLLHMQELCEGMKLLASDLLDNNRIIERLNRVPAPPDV
The experiment in a line: Inhibition of full length recombinant human IKKepsilon using casein as substrate incubated for 40 mins in presence of [gamma-33P-ATP] by radiometric scintillation assay. Summed up: (§2)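 Eurofins radiometric kinase assay run at ATP equal to Km for each kinase. 9-point dose–response in duplicate gives the IC50.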

Experiment [5] concerns the target MAP kinase-interacting serine/threonine-protein kinase 2 (Homo sapiens, UniProt Q9HBH9). Kind of experiment: Inhibition of full length recombinant human MKNK2 using myelin basic protein as substrate incubated for 40 mins in presence of [gamma-33P-ATP] by radiometric scintillation assay. In short, it runs like this: as §2

Chain of Casein kinase II subunit alpha (P68400 whole entry): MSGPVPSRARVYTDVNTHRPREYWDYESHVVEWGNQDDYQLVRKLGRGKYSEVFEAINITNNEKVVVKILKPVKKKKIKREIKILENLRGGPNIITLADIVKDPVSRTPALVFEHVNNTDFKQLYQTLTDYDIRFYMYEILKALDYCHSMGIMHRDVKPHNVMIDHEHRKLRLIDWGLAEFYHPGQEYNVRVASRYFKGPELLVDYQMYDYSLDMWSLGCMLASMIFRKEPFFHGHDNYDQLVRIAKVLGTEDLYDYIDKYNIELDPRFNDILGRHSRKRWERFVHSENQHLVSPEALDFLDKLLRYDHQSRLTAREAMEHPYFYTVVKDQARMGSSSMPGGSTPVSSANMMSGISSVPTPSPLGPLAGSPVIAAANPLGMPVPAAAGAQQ
Chain of MAP kinase-interacting serine/threonine-protein kinase 2 (Q9HBH9 whole entry): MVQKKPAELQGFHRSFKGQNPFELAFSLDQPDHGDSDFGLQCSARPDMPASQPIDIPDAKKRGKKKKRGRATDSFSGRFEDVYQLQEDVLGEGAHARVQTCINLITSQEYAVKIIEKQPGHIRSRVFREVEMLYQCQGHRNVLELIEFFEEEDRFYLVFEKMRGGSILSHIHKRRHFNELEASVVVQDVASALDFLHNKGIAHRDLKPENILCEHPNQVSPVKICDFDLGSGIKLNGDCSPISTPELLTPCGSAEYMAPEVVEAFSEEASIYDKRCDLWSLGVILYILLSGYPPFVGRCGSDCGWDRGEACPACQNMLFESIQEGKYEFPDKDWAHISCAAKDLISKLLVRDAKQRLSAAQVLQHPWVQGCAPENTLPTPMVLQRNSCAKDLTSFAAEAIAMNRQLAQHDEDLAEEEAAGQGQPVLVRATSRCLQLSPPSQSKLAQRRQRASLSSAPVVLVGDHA

With `c1cc(CN2CCOCC2)cc(Nc2nccc(NCCc3cnc[nH]3)n2)c1`, the results for the % control in experiment [1] and in experiment [2] were 65% and 58%, respectively. Further, the IC50 on Activin receptor type-1 is 537 nM.
As to `NS(=O)(=O)c1ccc(CNc2nc(Nc3cccc(CN4CCOCC4)c3)ncc2Br)cc1`, the IC50 in experiment [3] was over 10000 nM.
Consider `NS(=O)(=O)c1ccc(CNc2nc(Nc3cccc(CN4CCOCC4)c3)ncc2C2CC2)cc1`, for which the IC50 in experiment [4] was determined as 1310 nM.
Consider `NS(=O)(=O)c1ccc(CNc2nc(Nc3cccc(NC(=O)N4CCCC4)c3)ncc2Br)cc1`, for which the IC50 in experiment [5] came out at 1010 nM.
